From paper PMC11754507 (Ophthalmology Science, 2024)

Experiments:
[1] = tested on: systemic C3 activation (alternative pathway); settings: serum concentration threshold for inhibition of systemic C3 activation; cited from earlier work
[2] = format: in vivo, human; settings: intravitreal
In short: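 Serum levels pooled from 4 clinical studies in adults with GA or nAMD, after single intravitreal 4, 10 or 20 mg or 15 mg monthly or every other month. LLOQ 0.10 μg/mL; BLQ samples (>20%) handled by M3 method. Vitreous dose compartment, first-order absorption into one serum compartment, first-order elimination; stepwise covariates (forward α=0.05, backward α=0.001); half-lives are median empirical Bayes estimates.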

[3] = tested on: systemic C3 activation (classical pathway); settings: serum concentration threshold for inhibition of systemic C3 activation; cited from earlier work
[4] = median empirical Bayes estimated

pegcetacoplan
half-maximal effective concentration [EC50], alternative pathway [1]: 2.77 µg/mL | VC/F, Transformed Estimate ([2]; apparent volume of the central serum compartment, 261 patients with GA or nAMD): 1.83 L | half-life based on the slowest rate process [2]: approximately 2 weeks | absorption half-life (vitreous-to-serum) [2, 4]: 314 h | elimination half-life (serum) [2, 4]: 108 h | KA, Transformed Estimate ([2]; vitreous-to-serum absorption rate constant, 261 patients with GA or nAMD): 0.0528 day⁻¹ | EC50, classical pathway [3]: 5.90 µg/mL
